Only some compounds are listed: those with a hit (about 1.8% of all), similar ones and a draw of the others.
M4 PAM: CHRM4 positive allosteric modulation; CHO-K1 hM4/Gqi5, Fluo-8 calcium fluorescence, ACh EC20; 0% = ACh EC20, 100% = maximal ACh; activation, % at 3 µM; 360,000 compounds, 0.4% hits; AID 624126;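 active means activation above its plate's cutoff, the mean activation of sample wells plus 3 SD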
Target sequence (P08173 whole entry, looked up): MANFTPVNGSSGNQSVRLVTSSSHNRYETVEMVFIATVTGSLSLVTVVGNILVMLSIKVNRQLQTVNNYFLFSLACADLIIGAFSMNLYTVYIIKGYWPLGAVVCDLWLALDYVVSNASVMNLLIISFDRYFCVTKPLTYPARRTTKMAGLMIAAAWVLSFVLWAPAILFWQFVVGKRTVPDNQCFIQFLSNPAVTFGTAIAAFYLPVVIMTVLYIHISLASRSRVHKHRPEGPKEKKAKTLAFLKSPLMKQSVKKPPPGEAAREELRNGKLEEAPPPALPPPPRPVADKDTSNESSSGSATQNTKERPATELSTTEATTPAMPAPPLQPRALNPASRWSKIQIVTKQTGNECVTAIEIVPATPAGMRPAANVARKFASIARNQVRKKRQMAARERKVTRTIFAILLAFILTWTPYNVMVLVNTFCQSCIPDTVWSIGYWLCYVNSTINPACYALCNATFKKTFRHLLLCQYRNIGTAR
CHRM4 agonist: agonists of human muscarinic M4 receptor (CHRM4). P08173. CHO-K1 hM4/Gqi5, Fluo-8 calcium fluorescence; vehicle 0%, full acetylcholine response 100%. activation, % at 3 µM. 360,000 compounds, 0.14% hits. AID 624127;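 active means activation above the run mean over all test wells plus 3 SD, cut at about 32% in these data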;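 further: peak over basal fluorescence ratio per well then scaled between controls; 0% = DMSO wells and 100% = acetylcholine at EC100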
CHRM5 agonist: CHRM5 agonism in calcium assay. P08912. 360,000 compounds, 0.19% hits. CHO-K1 hM5 cells, Fluo-8 calcium fluorescence; 0% DMSO wells, 100% maximal acetylcholine response. activation, % at 3 µM;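 active means activation above the run's mean over test compounds plus 3 SD, cut at about 23% in these data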;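 further: signal is peak over basal fluorescence ratio across the kinetic read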
CHRM5 antagonist: CHRM5 antagonism in calcium assay | inhibition, % at 3 µM | CHO-hM5 cells, Fluo-8 calcium fluorescence, ACh EC80 | 360,000 compounds, 0.59% hits | AID 624040;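 active means inhibition above a per-plate cutoff, the mean of that plate's test compounds plus 3 SD, cut at about 27% in these data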;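 further: 0% = acetylcholine EC80 with DMSO and 100% = DMSO without agonist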
M4 antag: antagonists of human muscarinic M4 receptor (CHRM4); P08173; CHO-hM4 cells, ACh EC80, Fluo-8 calcium fluorescence; inhibition, % at 3 µM; 360,000 compounds, 0.73% hits;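 active means inhibition above its plate's cutoff, the mean inhibition of sample wells plus 3 SD, cut at about 27% in these data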;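 further: 0% = acetylcholine EC80 with DMSO and 100% = DMSO without agonist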
M5 PAM: CHRM5 positive allosteric modulation; activation, % at 3 µM; CHO-K1 hM5, Fluo-8 calcium, ACh EC20 PAM; 0% = ACh EC20, 100% = ACh EC100; AID 624038; 360,000 compounds, 0.3% hits; P08912;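 active means activation above the run cutoff, the mean activation of all test compounds plus 3 SD, cut at about 18% in these data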
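Assay system – human M5 receptor in CHO-K1 cells · Read-out – % activation, ACh-normalized · Technique – Fluo-8 calcium fluorescence · Dosing – single-point, 3 µM nominal · Incubation – Fluo-8 loading 80 min at 37 °C plus 30 min room temperature · Repeats – singlicate, one well per test compound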
Numbers without * were called inactive; ! = not confirmed by another sample.

SMILES | M4 PAM | CHRM4 agonist | CHRM5 agonist | CHRM5 antagonist | M4 antag | M5 PAM
O=C(CN1CCC(NC(=O)c2cccc(F)c2)CC1)NCc1cccs1 | 24* | 3 | -1 | 17 | -3 | -1
CC(=O)c1sc(NC(=O)CCS(=O)(=O)c2ccccc2)nc1C | 17* | 1 | 1 | -9 | 1 | 14
COC(=O)c1c(-c2ccccc2)csc1N | -5 | 3 | -1 | 0 | 12 | 2
COc1ccc(-c2ccc(CN3C(C)C(=O)N(Cc4cn(CCC5OCCO5)nn4)CCS3(=O)=O)cc2)cc1OC (configuration not stated) | -1 | 7 | 0 | -1 | -5 | 1
NC(=O)Cn1nnc(-c2ccccc2NC(=O)c2cnccn2)n1 | 3 | 0 | -2 | 22 | -5 | 35*
O=C1c2ccccc2-c2onc3ccc(NCc4ccco4)c1c23 | -7 | 10 | 16 | 22 | 16 | -10
CC(=O)N1CCN(c2ccc(NCc3ccc4c(c3)OCO4)cc2)CC1 | 23* | 2 | -1 | -7 | 17 | -1
CCOC(=O)c1cc(-c2cccc(O)c2)oc1C | -2 | -2 | 1 | -3 | 2 | -3
CC1=C(C(=O)N2CCCCCC2)CC(CC(=O)NC2CCCC2)C(=O)N1CCC1=CCCCC1 (configuration not stated) | 6 | 2 | 2 | -9 | -9 | 3
Nn1c(SCc2cccc(F)c2)nnc1-c1cccnc1 | -13 | 18 | 1 | 15 | -1 | -18
COc1ccc(C(=O)C2CCCN(Cc3nc4ccccc4nc3C)C2)cc1OC (configuration not stated) | -2 | 1 | -4 | -3 | -8 | 0
O=C(NNc1ccc(F)cc1F)c1c(F)cccc1Cl | -9 | 1 | 5 | -15 | -6 | 9
CCCC[C@@H]1CNC(=O)C(=O)N1CCc1cccc(F)c1 | 10 | 0 | 2 | 3 | -6 | -3
COc1ccc(-n2nc(C(=O)NCC(=O)Nc3cc(OC)c(OC)c(OC)c3)c3ccccc3c2=O)cc1OC | -12 | 18 | 3 | 17 | 27* | -13
COc1ccc(-c2oc3c(c2C(=O)OCCO)C(OCCCO)CCC3)cc1 (configuration not stated) | 3 | 1 | 4 | -3 | 1 | 1
O=S1(=O)C[C@H](N2CCN(CC3CC3)CC2)[C@@H](COCc2ccccc2)N1 | -6 | 1 | -2 | -1 | -1 | 3
COc1ccc(C(=O)/C=C2\C(=O)Nc3ccc(Br)cc32)cc1 | -9 | 5 | 14 | 12 | 27* | 5
O=C(CNC1CCCCC1)Nc1cccc([N+](=O)[O-])c1 | 0 | 1 | 0 | 5 | 0 | 3
O=C(c1cccc(C(F)(F)F)c1)N1CCCCCC1 | -1 | 0 | -2 | -4 | -7 | -5
CCOC(=O)c1sc(=S)n(-c2ccccc2)c1C | -6 | 6 | -8 | 16 | 2 | -13
COc1ccc(CCNc2c(C)c(C)nc3ncnn23)cc1 | -1 | 13 | 11 | 29* | 6 | -23
O=C(OCC(=O)N(C1CCCCC1)C1CCCCC1)c1ccc(Cl)nc1 | 20 | 1 | 4 | -13 | -7 | 6
COc1ccc(Nc2nc(N3CCCC3)c3ccccc3n2)cc1 | 1 | 5 | -2 | 6 | 6 | -4
O=C(N/N=C/c1ccc(N2CCOCC2)c([N+](=O)[O-])c1)c1ccc(F)cc1 | -4 | 6 | 2 | 0 | -7 | -6
CCCOC(=O)c1ccc(NC(=O)CSC2=Nc3ccccc3C3CC=NN23)cc1 (configuration not stated) | 38* | 1 | 1 | 2 | 14 | 6
SMILES | M4 PAM | CHRM4 agonist | CHRM5 agonist | CHRM5 antagonist | M4 antag | M5 PAM
CN1CCN(c2ccc(CNC(=O)C3Cc4c(-c5ccc(Cl)cc5)ccnc4O3)cc2)CC1 (configuration not stated) | -7 | 3 | -3 | 3 | -5 | -5
COc1ccccc1/C=C/C(=O)OCCN1C(=O)c2ccccc2C1=O | -20 | 9 | -3 | 9 | 79* | -5
COc1ccc(-c2csc(C(C)(O)c3cccc(F)c3)n2)cc1 (configuration not stated) | -11 | 4 | -1 | 8 | 37* | -11
O=C(c1ccc(F)cc1)N1CCN2C(=O)c3ccccc3C12c1ccccc1 (configuration not stated) | -24 | 18 | -15 | 34* | 6 | -35
CCN(CC)CC#CCC(O)(c1ccccc1)C1CCCCC1 (configuration not stated) | -25 | 2 | -10 | 72* | 76* | -18
Cn1c(CCN2CCN(c3ccccn3)CC2)nc2cc(NS(=O)(=O)c3ccc(Cl)cc3)ccc21 | -14 | 20 | -7 | 27* | 21 | -16
S=C(Nc1ccc(Cl)c(Cl)c1)NC1CCN(Cc2ccccc2)CC1 | 3 | 46* | 19 | 33* | 38* | -14
COc1ccc(NC(=O)C2CCC(C)(C(=O)O)C2(C)C)cc1 (configuration not stated) | 2 | 1 | -2 | -9 | 28* | -1
COCCNC(=O)C1(C)CCN(Cc2noc(-c3c(C)noc3C)n2)C1 (configuration not stated) | -5 | 2 | 2 | -2 | 7 | -2
CCOc1ccc(/C=C2\CCCc3c2nc2ccccc2c3C(=O)O)cc1OC | -18 | 78* | 249* | 17 | 16 | -24
COc1ccc([C@@H]2CC=C(C(=O)O)[C@H](c3ccccc3F)N2S(=O)(=O)c2ccccc2C)cc1 | -1 | 0 | 4 | -5 | 1 | 20*
O=S(=O)(Nc1ccc(Cc2ccncc2)cc1)c1ccc(Cl)c(Cl)c1 | -33 | 8 | -7 | 7 | 34* | -21
CN(C(=O)c1ccc(NC(=O)Cc2ccc(NC(=O)C3CCN(C(=O)C4CC4)CC3)cc2)cc1)C1CCCC1 | 20* | 0 | -1 | -1 | -21 | -5
Cn1nc(C(=O)NCc2cccnc2)c2ccccc2c1=O | 7 | 1 | 0 | 12 | -9 | 20*
COc1ccc(S(=O)(=O)NC(=O)C2(C)CCN2C(=O)Cc2cc(F)ccc2F)cc1 (configuration not stated) | 6 | 1 | 1 | 7 | -4 | -2
Cc1cccc(C(=O)NNS(=O)(=O)c2ccccc2[N+](=O)[O-])c1 | 28* | 1 | 0 | -7 | -2 | -2
Cn1c(=O)c(NCCO)c2c3c(cccc31)C(=O)c1ccccc1-2 | -9 | 39* | 32* | 13 | 13 | -8
O=C(CCC(=O)N1CCN(c2ccc(F)cc2)CC1)c1ccc(Cl)cc1 | -5 | 7 | 1 | 3 | -8 | -5
CC(C)Cn1c(N)c(C=O)c(=O)n(C)c1=O | -2 | 0 | 6 | 2 | 0 | 18*
CC1(C)CC(=O)C2=C(C1)OC(N)=C(C#N)C2c1cccs1 (configuration not stated) | -8 | 0 | -1 | 1 | 6 | -6
CC1(c2nnnn2Cc2ccccc2)CCC(=O)N1c1ccc(N2CCOCC2)cc1 (configuration not stated) | -1 | 0 | 0 | -6 | -8 | 1

Bioassay records deposited in PubChem BioAssay by The Scripps Research Institute Molecular Screening Center.
